{"data": "Measured values gathered from unrelated publications", "read-out": "cell growth or viability", "note": "Protocols differ between the studies behind these lines."}
{"Compound": "C=CCNC(=S)NNC(=O)COc1ccc2c(C)c(CC)c(=O)oc2c1C", "cell line": "PC-3", "test": "MTT", "conditions": "1000 µg/mL", "measurement": "viability", "result": "2.65%"}
{"Compound": "O=C(C=Cc1ccccc1)Nc1cc(-c2ccnc(N3CCOCC3)c2)ccn1", "cell line": "A549", "test": "MTT", "conditions": "5 µM", "measurement": "inhibition", "result": "76.7%"}
{"Compound": "Cc1ccc(-c2cc(-c3ccc(Cl)cc3)c3c(=O)n(C)c(=O)n(C)c3n2)cc1", "cell line": "PC-3", "test": "MTT", "conditions": "48 h", "measurement": "IC50", "result": "11.7 µM"}
{"Compound": "Cc1cccc(/C=C/C(=O)Nc2cccc(-c3ccnc(N4CCOCC4)c3)c2)c1", "cell line": "A549", "test": "MTT", "conditions": "5 µM", "measurement": "inhibition", "result": "29.4%"}
{"Compound": "COc1ccc(-c2cc(-c3ccc(OC)cc3)c3c(=O)n(C)c(=O)n(C)c3n2)cc1", "cell line": "PC-3", "test": "MTT", "conditions": "48 h", "measurement": "IC50", "result": "26.2 µM"}
{"Compound": "O=C(/C=C/c1cccc(F)c1)Nc1cc(-c2ccnc(N3CCC(O)CC3)c2)ccn1", "cell line": "A549", "test": "MTT", "conditions": "5 µM", "measurement": "inhibition", "result": "62.4%"}
{"Compound": "Cc1c(Cc2ccccc2)c(=O)oc2c(C)c(OCC(=O)NN=Cc3ccco3)ccc12", "cell line": "PC-3", "test": "MTT", "conditions": "500 µg/mL", "measurement": "viability", "result": "8.21%"}
{"Compound": "COc1cc2ncnc(Nc3ccc4c(c3)/C(=C/c3ccccc3)C(=O)N4)c2cc1OC", "cell line": "A549", "test": "MTT", "measurement": "IC50", "result": "17.1 µM"}
{"Compound": "CCOc1ccc2c(C)c(CC)c(=O)oc2c1C", "cell line": "PC-3", "test": "MTT", "conditions": "125 µg/mL", "measurement": "viability", "result": "51%"}
{"Compound": "Cc1cccc(/C=C/C(=O)Nc2cc(-c3ccnc(N4CCOCC4)c3)ccn2)c1", "cell line": "A549", "test": "MTT", "conditions": "5 µM", "measurement": "inhibition", "result": "74.9%"}
{"Compound": "COc1ccc(-c2cc(-c3ccc(C)cc3)nc3[nH]c(=O)[nH]c(=O)c23)cc1OC", "cell line": "PC-3", "test": "MTT", "conditions": "48 h", "measurement": "IC50", "result": "39.1 µM"}
{"Compound": "C=CC(=O)NC1CCN(c2ncc3ncnc(Nc4ccc(Oc5ccc6c(c5)ncn6C)c(C)c4)c3n2)CC1", "cell line": "NCI-H2170", "measurement": "IC50", "result": "0.0581 µM"}
{"Compound": "Cc1c(Cc2ccccc2)c(=O)oc2c(C)c(OCC(=O)NN=Cc3ccccc3)ccc12", "cell line": "PC-3", "test": "MTT", "conditions": "31.25 µg/mL", "measurement": "viability", "result": "42.1%"}
{"Compound": "COc1cccc2c1C(=O)c1c(O)c3c(c(O)c1C2=O)C[C@@](O)(C(=O)CO)C[C@@H]3O[C@H]1C[C@H](N)[C@H](O)[C@H](C)O1", "cell line": "A549", "test": "MTT", "conditions": "100 µg/mL, 48 h, serum-free", "measurement": "viability", "result": "12.4%"}
{"Compound": "O=C(C=Cc1ccccc1)Nc1cccc(-c2ccnc(N3CCOCC3)c2)c1", "cell line": "A549", "test": "MTT", "conditions": "5 µM", "measurement": "inhibition", "result": "49.3%"}
{"Compound": "CCc1c(C)c2ccc(OCC(=O)NNC(=S)Nc3ccccc3)c(C)c2oc1=O", "cell line": "PC-3", "test": "MTT", "conditions": "31.25 µg/mL", "measurement": "viability", "result": "48.3%"}
{"Compound": "O=C(/C=C/c1ccc(F)cc1)Nc1cc(-c2ccnc(N3CCC(O)CC3)c2)ccn1", "cell line": "A549", "test": "MTT", "conditions": "5 µM", "measurement": "inhibition", "result": "62.2%"}
{"Compound": "CCc1c(C)c2ccc(OCC(=O)NN=Cc3ccc([N+](=O)[O-])cc3)cc2oc1=O", "cell line": "PC-3", "test": "MTT", "conditions": "500 µg/mL", "measurement": "viability", "result": "5.32%"}
{"Compound": "O=C(O)c1ccc2c(c1)nc(Nc1cccc(Cl)c1)c1ccncc12", "cell line": "NCI-H522", "test": "crystal violet", "conditions": "48 h", "measurement": "IC50", "result": "3.1 µM"}
{"Compound": "COc1cc2ncnc(Nc3ccc4c(c3)/C(=C/c3ccccc3)C(=O)N4C)c2cc1OC", "cell line": "A549", "test": "MTT", "measurement": "IC50", "result": "14.4 µM"}
{"Compound": "C=CCOc1ccc2c(C)c(CC)c(=O)oc2c1C", "cell line": "PC-3", "test": "MTT", "conditions": "31.25 µg/mL", "measurement": "viability", "result": "99.7%"}
{"Compound": "COc1cc2ncnc(N(C)c3ccc4c(c3)/C(=C/c3ccccc3)C(=O)N4C)c2cc1OC (mixture of isomers)", "cell line": "A549", "test": "MTT", "measurement": "IC50", "result": "3.24 µM"}
{"Compound": "CC(C)C[C@@H]1NC(=O)[C@@H](N(C)C(=O)[C@H](CC2CCC2)NC(=O)[C@@H]2C[C@@H](F)CN2C(=O)C2(C(F)(F)F)CC(F)(F)C2)CCCCNC(=O)C2(CC2)NC(=O)[C@H](Cc2cc(Cl)ccc2Cl)N(C)C1=O", "cell line": "NCI-H1048", "test": "MTT", "conditions": "5 days", "measurement": "GI50", "result": "0.032 µM"}
{"Compound": "Cc1cc(NC(=O)C=Cc2ccccc2)cc(-c2ccnc(N3CCC(CO)CC3)c2)c1", "cell line": "A549", "test": "MTT", "conditions": "5 µM", "measurement": "inhibition", "result": "54.3%"}
{"Compound": "CC(=NNC(=O)COc1ccc2c(C)c(Cc3ccccc3)c(=O)oc2c1C)c1ccc(Br)cc1", "cell line": "PC-3", "test": "MTT", "conditions": "500 µg/mL", "measurement": "viability", "result": "2.33%"}
{"Compound": "O=C(C=Cc1ccccc1)Nc1cccc(-c2ccnc(N3CCC(CO)CC3)c2)c1", "cell line": "A549", "test": "MTT", "conditions": "5 µM", "measurement": "inhibition", "result": "59.1%"}
{"Compound": "Cc1nc(Nc2ccc3c(c2)CC(=O)N3)c2ccccc2n1", "cell line": "A549", "test": "MTT", "measurement": "IC50", "result": "28.5 µM"}
